In ChEMBL document CHEMBL1165943, “Design and synthesis of new anticancer pyrimidines with multiple-kinase inhibitory effect” (Bioorg Med Chem, 2010):

How the values were obtained:
[1] = system: A549; assay: Growth inhibition of human A549 cells after 48 hrs by sulforhodamine B assay; format: functional, cell-based; conditions: A549, 48 h; for CC50: read-out: LC50 (the source's name)
Outline: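 Five-dose SRB assay. Cells in RPMI 1640 with 5% FBS and 2 mM L-glutamine were seeded at 5,000–40,000 cells/well, with a TCA-fixed time-zero plate (Tz) taken at 24 h. Compound stocks were in DMSO, serially diluted 10-fold or ½-log to five concentrations, and incubated 48 h at 37 °C. Plates were stained with SRB and read at 515 nm. IC₅₀ was taken where [(Ti−Tz)/(C−Tz)]×100 = 50.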

[2] = system: IGROV-1; assay: Cytotoxicity against human IGROV1 cells assessed as cell growth at 10 uM after 48 hrs by sulforhodamine B assay; format: functional; conditions: IGROV-1, 48 h, read-out: Activity
[3] = system: NCI-H322M; assay: Cytotoxicity against human NCI-H322M cells assessed as cell growth at 0.01 uM after 48 hrs by sulforhodamine B assay; format: functional; conditions: read-out: Activity
[4] = system: COLO 205; assay: Cytotoxicity against human COLO205 cells assessed as cell growth at 0.001 uM after 48 hrs by sulforhodamine B assay; format: functional; conditions: COLO 205, 48 h, read-out: Activity
Outline: (§1)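 Cells grown in RPMI 1640 with 5% FBS and 2 mM L-glutamine, seeded at 5,000–40,000 cells/well by doubling time. Time-zero plates TCA-fixed after 24 h. Five concentrations (10-fold or half-log dilutions from DMSO stock) added; 48 h at 37 °C, 5% CO2. Cold TCA fixation (final 10%, 60 min, 4 °C), 0.4% SRB stain, dye solubilized in 10 mM trizma base, A515.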

[5] = system: IGROV-1; assay: Cytotoxicity against human IGROV1 cells assessed as cell growth at 0.01 uM after 48 hrs by sulforhodamine B assay; format: functional; conditions: IGROV-1, 48 h, read-out: Activity
[6] = system: BT-549; assay: Cytotoxicity against human BT549 cells assessed as cell growth at 0.01 uM after 48 hrs by sulforhodamine B assay; format: functional; conditions: BT-549, 48 h, read-out: Activity; outline: as §1
[7] = system: U-251; assay: Cytotoxicity against human U251 cells assessed as cell growth at 0.01 uM after 48 hrs by sulforhodamine B assay; format: functional; conditions: U-251, 48 h, read-out: Activity
[8] = system: SK-OV-3; assay: Cytotoxicity against human SKOV3 cells assessed as cell growth at 0.001 uM after 48 hrs by sulforhodamine B assay; format: functional; conditions: SK-OV-3, 48 h, read-out: Activity
[9] = Cytotoxicity against human Hs 578T cells assessed as cell growth at 0.01 uM after 48 hrs by sulforhodamine B assay; format: functional; conditions: read-out: Activity
[10] = system: K562; assay: Cytotoxicity against human K562 cells assessed as cell growth at 10 uM after 48 hrs by sulforhodamine B assay; format: functional; conditions: K562, 48 h, read-out: Activity
[11] = system: HCT-116; assay: Cytotoxicity against human HCT116 cells assessed as cell growth at 100 nM after 48 hrs by sulforhodamine B assay; format: functional; conditions: HCT-116, 48 h, read-out: Activity
[12] = system: MOLT-4; assay: Cytotoxicity against human MOLT4 cells assessed as cell growth at 0.001 uM after 48 hrs by sulforhodamine B assay; format: functional; conditions: MOLT-4, 48 h, read-out: Activity
[13] = system: SNB-75; assay: Cytotoxicity against human SNB75 cells assessed as cell growth at 1 uM after 48 hrs by sulforhodamine B assay; format: functional; conditions: SNB-75, 48 h, read-out: Activity
[14] = system: SW-620; assay: Cytotoxicity against human SW620 cells assessed as cell growth at 100 nM after 48 hrs by sulforhodamine B assay; format: functional; conditions: SW-620, 48 h, read-out: Activity
[15] = system: UACC-257; assay: Cytotoxicity against human UACC257 cells assessed as cell growth at 0.01 uM after 48 hrs by sulforhodamine B assay; format: functional; conditions: UACC-257, 48 h, read-out: Activity
[16] = system: NCI/ADR-RES; assay: Growth inhibition of human NCI/ADR-RES cells after 48 hrs by sulforhodamine B assay; format: functional, cell-based; conditions: for CC50: read-out: LC50 (the source's name)
Outline: (§2)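 Cells grown in RPMI 1640 with 5% FBS and 2 mM L-glutamine, seeded at 5,000–40,000 cells/well according to doubling time. After 24 h, time-zero plates are TCA-fixed. Five concentrations (10-fold or ½log dilutions, DMSO stocks) are applied for 48 h at 37 °C, 5% CO₂. Cells are TCA-fixed, SRB-stained and read at 515 nm. IC₅₀ is taken from [(Ti−Tz)/(C−Tz)]×100 = 50.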

[17] = system: NCI-H322M; assay: Cytotoxicity against human NCI-H322M cells assessed as cell growth at 0.001 uM after 48 hrs by sulforhodamine B assay; format: functional; conditions: read-out: Activity
[18] = system: SF-268; assay: Cytotoxicity against human SF268 cells assessed as cell growth at 1 uM after 48 hrs by sulforhodamine B assay; format: functional; conditions: SF-268, 48 h, read-out: Activity
[19] = system: SF-295; assay: Cytotoxicity against human SF295 cells assessed as cell growth at 0.001 uM after 48 hrs by sulforhodamine B assay; format: functional; conditions: SF-295, 48 h, read-out: Activity
[20] = system: DU-145; assay: Growth inhibition of human DU145 cells after 48 hrs by sulforhodamine B assay; format: functional, cell-based; conditions: for CC50: read-out: LC50 (the source's name); outline: as §2
[21] = system: CAKI-1; assay: Cytotoxicity against human Caki1 cells assessed as cell growth at 1 uM after 48 hrs by sulforhodamine B assay; format: functional; conditions: CAKI-1, 48 h, read-out: Activity; outline: as §1
[22] = system: SF-295; assay: Cytotoxicity against human SF295 cells assessed as cell growth at 100 nM after 48 hrs by sulforhodamine B assay; format: functional; conditions: SF-295, 48 h, read-out: Activity
[23] = system: LOX IMVI; assay: Cytotoxicity against human LOXIMVI cells assessed as cell growth at 0.01 uM after 48 hrs by sulforhodamine B assay; format: functional; conditions: read-out: Activity
[24] = system: NCI-H460; assay: Growth inhibition of human NCI-H460 cells after 48 hrs by sulforhodamine B assay; format: functional, cell-based; conditions: NCI-H460, 48 h; for CC50: read-out: LC50 (the source's name); outline: as §2
[25] = system: MOLT-4; assay: Cytotoxicity against human MOLT4 cells assessed as cell growth at 0.01 uM after 48 hrs by sulforhodamine B assay; format: functional; conditions: MOLT-4, 48 h, read-out: Activity
[26] = system: SF-268; assay: Cytotoxicity against human SF268 cells assessed as cell growth at 10 uM after 48 hrs by sulforhodamine B assay; format: functional; conditions: SF-268, 48 h, read-out: Activity
[27] = system: U-251; assay: Cytotoxicity against human U251 cells assessed as cell growth at 1 uM after 48 hrs by sulforhodamine B assay; format: functional; conditions: U-251, 48 h, read-out: Activity
[28] = system: OVCAR-5; assay: Cytotoxicity against human OVCAR5 cells assessed as cell growth at 0.001 uM after 48 hrs by sulforhodamine B assay; format: functional; conditions: OVCAR-5, 48 h, read-out: Activity
[29] = system: OVCAR-3; assay: Cytotoxicity against human OVCAR-3 cells assessed as cell growth at 10 uM after 48 hrs by sulforhodamine B assay; format: functional; conditions: OVCAR-3, 48 h, read-out: Activity
[30] = system: SF-268; assay: Cytotoxicity against human SF268 cells assessed as cell growth at 0.01 uM after 48 hrs by sulforhodamine B assay; format: functional; conditions: SF-268, 48 h, read-out: Activity
[31] = Homo sapiens, NCI/ADR-RES, 48 h

CC(=O)c1ccccc1-c1ccc(-c2ccnc(NC(=O)Nc3cc(N4CCOCC4)cc(C(F)(F)F)c3)n2)cn1
GI50 [1]: > 100 µM
IC50 [1]: > 100 µM
TGI [1]: > 100 µM
CC50 [1]: > 100 µM
growth at 10 µM [2]: 41%
growth at 0.01 µM [3]: 108%
growth at 0.001 µM [4]: 109%
growth at 0.01 µM [5]: 96%
growth at 0.01 µM [6]: 91%
growth at 0.01 µM [7]: 98%
growth at 0.001 µM [8]: 111%
growth at 0.01 µM [9]: 101%
growth at 10 µM [10]: 103%
growth at 0.1 µM [11]: 86%
growth at 0.001 µM [12]: 94%
growth at 1 µM [13]: 36%
growth at 0.1 µM [14]: 93%
growth at 0.01 µM [15]: 79%
TGI [16, 31]: > 100 µM
CC50 [16, 31]: > 100 µM
IC50 ([16]; nci/adr-res): Not Active
growth at 0.001 µM [17]: 101%
growth at 1 µM [18]: 60%
growth at 0.001 µM [19]: 93%
TGI ([20]; Homo sapiens, DU-145, 48 h): > 100 µM
CC50 ([20]; Homo sapiens, DU-145, 48 h): > 100 µM
IC50 ([20]; du-145): Not Active
growth at 1 µM [21]: 58%
growth at 0.1 µM [22]: 88%
growth at 0.01 µM [23]: 106%
GI50 [24]: > 100 µM
IC50 [24]: > 100 µM
TGI [24]: > 100 µM
CC50 [24]: > 100 µM
growth at 0.01 µM [25]: 76%
growth at 10 µM [26]: 44%
growth at 1 µM [27]: 63%
growth at 0.001 µM [28]: 94%
growth at 10 µM [29]: 51%
growth at 0.01 µM [30]: 90%

CC(=O)Nc1cccc(-c2ccc(-c3ccnc(NC(=O)Nc4cc(C(F)(F)F)cc(C(F)(F)F)c4)n3)cn2)c1.Cl
GI50 [1]: 1.48 µM
IC50 [1]: 1.48 µM
TGI [1]: 12.6 µM
CC50 [1]: 41.9 µM
growth at 10 µM [2]: -21%
growth at 0.01 µM [3]: 88%
growth at 0.001 µM [4]: 103%
growth at 0.01 µM [5]: 95%
growth at 0.01 µM [6]: 91%
growth at 0.01 µM [7]: 90%
growth at 0.001 µM [8]: 103%
growth at 0.01 µM [9]: 99%
growth at 10 µM [10]: 19%
growth at 0.1 µM [11]: 72%
growth at 0.001 µM [12]: 95%
growth at 1 µM [13]: 54%
growth at 0.1 µM [14]: 97%
growth at 0.01 µM [15]: 96%
GI50 [16, 31]: 3.66 µM
TGI [16, 31]: 47.4 µM
IC50 ([16]; Homo sapiens, NCI/ADR-RES, 48 h, read-out: IC50): 3.66 µM
CC50 [16, 31]: > 100 µM
growth at 0.001 µM [17]: 91%
growth at 1 µM [18]: 31%
growth at 0.001 µM [19]: 98%
GI50 ([20]; Homo sapiens, DU-145, 48 h): 6.57 µM
TGI ([20]; Homo sapiens, DU-145, 48 h): 19.6 µM
IC50 ([20]; Homo sapiens, DU-145, 48 h, read-out: IC50): 6.57 µM
CC50 ([20]; Homo sapiens, DU-145, 48 h): 47 µM
growth at 1 µM [21]: -7%
growth at 0.1 µM [22]: 57%
growth at 0.01 µM [23]: 86%
GI50 [24]: 2.06 µM
IC50 [24]: 2.06 µM
TGI [24]: 7.07 µM
CC50 [24]: 59.7 µM
growth at 0.01 µM [25]: 90%
growth at 10 µM [26]: -50%
growth at 1 µM [27]: -32%
growth at 0.001 µM [28]: 97%
growth at 10 µM [29]: 100%
growth at 0.01 µM [30]: 95%
